Measurements published in article PMC5647210 (Cancer immunology, immunotherapy : CII, 2017).

What was measured:
HCV1406 TCR = assay: Surface plasmon resonance TCR-pMHC binding; details: authors' ranges based on SPR KD
HLA-A2 = details: thermal denaturation of peptide-HLA-A2 complexes; cited from earlier work
[1] = test system: HCV1406 TCR-transduced T-cells; assay: IFNγ release at high, intermediate and low antigen density; assay type: cell-based, human; details: peptide-loaded HepG2 cells, 18 hr, ELISA
Outline: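 Normal-donor PBL transduced with HCV1406 TCR, CD34-enriched and split into CD4+/CD8+ by immunomagnetic selection. HepG2 targets either peptide-pulsed for 2 h or transduced with NS3:1406–1415 minigene–GFP vectors and sorted for high uniform GFP. Co-culture 1:1, 37 °C, 18 h. IFNγ from 1x105 T-cells measured by ELISA in triplicate (mean, SD). CD4+ vs CD8+ compared by unequal-variance two-sample t-tests.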

[2] = test system: HCV1406 TCR-transduced T-cells; assay: Degranulation CD107a assay; assay type: cell-based, human; details: T2 cells pulsed with 10 μg/mL peptide, 1:1 co-culture, flow cytometry

KLVALGNNAV [I1412N]
affinity category of TCR-pMHC interaction compared to WT (HCV1406 TCR): low affinity
Tm of peptide-HLA-A2 (HLA-A2): 59 °C

KLVALGINAV [WT]
Tm of peptide-HLA-A2 (HLA-A2): 64 °C
IFNγ secretion by CD8^+ T-cells, intermediate antigen density [1]: strong recognition

KLVALGVNAV [I1412V]
degranulation (surface CD107a) of CD4^+ TCR-transduced T-cells [2]: blunted compared to WT, I1412L, and V1408L
affinity category of TCR-pMHC interaction compared to WT (HCV1406 TCR): moderate affinity

KLLALGINAV [V1408L]
affinity category of TCR-pMHC interaction compared to WT (HCV1406 TCR): moderate affinity
Tm of peptide-HLA-A2 (HLA-A2): 61 °C

KLVALGLNAV [I1412L]
affinity category of TCR-pMHC interaction compared to WT (HCV1406 TCR): moderate affinity

KLTALGINAV [V1408T]
degranulation (surface CD107a) of CD4^+ TCR-transduced T-cells [2]: blunted compared to WT, I1412L, and V1408L
affinity category of TCR-pMHC interaction compared to WT (HCV1406 TCR): moderate affinity
Tm of peptide-HLA-A2 (HLA-A2): 69 °C
